ChEMBL document CHEMBL1157464, “1-[(3-Aryloxy-3-aryl)propyl]-1H-imidazoles, new imidazoles with potent activity against Candida albicans and dermatophytes. Synthesis, structure-activity relationship, and molecular modeling studies” (J Med Chem, 2008)
Values after ≈ are worked out from the molar mass of the structure shown.

Key:
Candida parapsilosis = experiment: Antifungal activity against Candida parapsilosis ATCC 22019 at 35 degC after 48 hrs by broth microdilution test; assay type: functional
In short: (§1)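 Broth microdilution per NCCLS M27-A2. Stocks in 100% DMSO, diluted in RPMI 1640 with 0.165 M MOPS at pH 7.0; final range 0.25–128 µg/mL. Inoculum 1000–5000 cells/mL from SDA subcultures. […] C. parapsilosis ATCC22019 served as QC strain.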

Candida albicans [1] = experiment: Antifungal activity against Candida albicans ATCC 10261 at 35 degC after 48 hrs by broth microdilution test; assay type: functional; in short: as §1
Candida albicans [2] = experiment: Antifungal activity against Candida albicans ATCC 10261 at 35 degC after 48 to 96 hrs by broth microdilution test; assay type: functional
In short: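 Minimal fungicidal concentration for Candida. […] MFC is the lowest concentration allowing fewer than two colonies (99% killing).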

Arthrodermataceae [3] = experiment: Antifungal activity against dermatophytes at 28 degC after 7 days by broth microdilution test; assay type: functional; details: 168 h
In short: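 Ten clinical isolates (two M. canis, five M. gypseum, three T. mentagrophytes) tested by NCCLS M38-A broth microdilution in MOPS-buffered RPMI 1640, pH 7.0, over 0.25–128 µg/mL. Conidial/hyphal suspension from PDA slants (28 °C, 7 days) adjusted to 65–70% transmittance at OD530, then diluted 1:50.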

Arthrodermataceae [4] = experiment: Antifungal activity against dermatophytes at 28 degC after 5 days by broth microdilution test
Arthrodermataceae [5] = experiment: Antifungal activity against dermatophytes at 28 degC after 48 to 96 hrs by broth microdilution test
[6] = Lodderomyces parapsilosis, ATCC 22019, 48 h, read-out: MFC
[7] = Lodderomyces parapsilosis, ATCC 22019, 48 h, read-out: MIC
[8] = Candida albicans, ATCC 10261, 48 h, read-out: MIC
[9] = Candida albicans, ATCC 10261, 48 h, read-out: MIC50
[10] = Candida albicans, ATCC 10261, 48 h, read-out: MIC90
[11] = Candida albicans, ATCC 10261, read-out: MFC

SMILES | MFC (Candida parapsilosis; [6]) [µg/mL] | MIC (Candida parapsilosis; [7]) [µg/mL] | MIC (Candida albicans [1]; [8]) [µg/mL] | MIC50 (Candida albicans [1]; [9]) [µg/mL] | MIC90 (Candida albicans [1]; [10]) [µg/mL] | MFC50 (Candida albicans [2]) [µg/mL] | MFC90 (Candida albicans [2]) [µg/mL] | MFC (Candida albicans [2]; [11]) [µg/mL] | MIC (Arthrodermataceae [3]) [µg/mL] | MIC50 (Arthrodermataceae [3]) [µg/mL] | MIC90 (Arthrodermataceae [3]) [µg/mL] | MFC90 (Arthrodermataceae [4]) [µg/mL] | MFC (Arthrodermataceae [4]; Arthrodermataceae) [µg/mL] | MFC50 (Arthrodermataceae [5]) [µg/mL] | MFC (Candida parapsilosis) [µg/mL] | MIC (Candida parapsilosis) [µg/mL] | MIC (Candida albicans [1]) [µg/mL] | MIC50 (Candida albicans [1]) [µg/mL] | MIC90 (Candida albicans [1]) [µg/mL] | MFC (Candida albicans [2]) [µg/mL]
O=[N+]([O-])O.c1ccc(C(OCCn2ccnc2)c2ccccc2)cc1 | 64 | 32 | 78.1 | 64 | 128 | 128 | >256 | 230 | – | – | – | – | – | – | – | – | – | – | – | –
Cc1ccc(C(CCn2ccnc2)Oc2ccc(C(C)C)cc2)cc1 (stereo not given) | 16 (≈ 47.8 µM) | 2 (≈ 5.98 µM) | 16.6 (≈ 49.6 µM) | 16 (≈ 47.8 µM) | 32 (≈ 95.7 µM) | 32 (≈ 95.7 µM) | 64 (≈ 191 µM) | 32 (≈ 95.7 µM) | – | – | – | – | – | – | – | – | – | – | – | –
Clc1ccc(C(CCn2cncn2)Oc2ccc(Cl)cc2Cl)cc1 (stereo not given) | 64 (≈ 167 µM) | 32 (≈ 83.6 µM) | > 128 | > 128 | > 128 | >128 | >128 | > 128 | 10.4 (≈ 27.2 µM) | 8 (≈ 20.9 µM) | 16 (≈ 41.8 µM) | >128 | 138 (≈ 360 µM) | 32 (≈ 83.6 µM) | – | – | – | – | – | –
Cc1ccc(C(CCn2ccnc2)Oc2ccc(C)cc2C)cc1 (stereo not given) | 32 (≈ 99.9 µM) | 8 (≈ 25 µM) | 46.5 (≈ 145 µM) | 32 (≈ 99.9 µM) | 64 (≈ 200 µM) | 64 (≈ 200 µM) | 64 (≈ 200 µM) | 62 (≈ 193 µM) | – | – | – | – | – | – | – | – | – | – | – | –
Cc1ccc(C(CCn2ccnc2)Oc2ccccc2)cc1 (stereo not given) | 32 (≈ 109 µM) | 4 (≈ 13.7 µM) | 20.3 (≈ 69.4 µM) | 16 (≈ 54.7 µM) | 32 (≈ 109 µM) | 32 (≈ 109 µM) | 64 (≈ 219 µM) | 38.4 (≈ 131 µM) | – | – | – | – | – | – | – | – | – | – | – | –
Clc1ccc(OC(CCn2ccnc2)c2ccccc2)c(Cl)c1 (stereo in doubt; (+)-14a) | – | – | – | – | – | – | 8 (≈ 23 µM) | – | – | – | – | – | – | – | 4 (≈ 11.5 µM) | 0.5 (≈ 1.44 µM) | 3.2 (≈ 9.22 µM) | 4 (≈ 11.5 µM) | 4 (≈ 11.5 µM) | 7.4 (≈ 21.3 µM)
Cc1ccc(OC(CCn2ccnc2)c2ccccc2)cc1 (single isomer, unassigned; (+)) | – | – | – | – | – | – | – | – | – | – | – | – | – | – | 8 (≈ 27.4 µM) | 1 (≈ 3.42 µM) | 6.5 (≈ 22.2 µM) | – | 8 (≈ 27.4 µM) | 14.9 (≈ 51 µM)
OC(CCn1ccnc1)(c1ccccc1)c1ccccc1 | 64 (≈ 230 µM) | 32 (≈ 115 µM) | 114 (≈ 410 µM) | 128 (≈ 460 µM) | 128 (≈ 460 µM) | 128 (≈ 460 µM) | 128 (≈ 460 µM) | 128 (≈ 460 µM) | – | – | – | – | – | – | – | – | – | – | – | –
Cc1ccc(OC(CCCCn2ccnc2)c2ccc(Cl)cc2)cc1 (stereo not given) | 8 (≈ 22.5 µM) | 8 (≈ 22.5 µM) | 32 (≈ 90.2 µM) | 32 (≈ 90.2 µM) | 32 (≈ 90.2 µM) | 32 (≈ 90.2 µM) | 32 (≈ 90.2 µM) | 32 (≈ 90.2 µM) | – | – | – | – | – | – | – | – | – | – | – | –
Clc1ccc(C(OCCn2ccnc2)c2ccc(Cl)cc2Cl)cc1.O=[N+]([O-])O (stereo not given) | 32 | 16 | 34.4 | 32 | 64 | 128 | 256 | 145 | – | – | – | – | – | – | – | – | – | – | – | –
Cc1ccc(C(CCn2ccnc2)Oc2c(Cl)cccc2Cl)cc1 (stereo not given) | 16 (≈ 44.3 µM) | 1 (≈ 2.77 µM) | 42 (≈ 116 µM) | 8 (≈ 22.1 µM) | 128 (≈ 354 µM) | 32 (≈ 88.6 µM) | 128 (≈ 354 µM) | 62.9 (≈ 174 µM) | – | – | – | – | – | – | – | – | – | – | – | –
